The nature of the data set: Toxicity liver stage against HepG2, at 10uM. It counts as cell-based. Further details: test concentration 10 uM, cell line HepG2-A16-CD81EGFP. The note with it: human, HepG2-A16-CD81EGFP cells; read-out: INHIBITION
An outline of the steps: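 Uninfected HepG2-A16-CD81EGFP cells, 3 × 10^3 per well, 1536-well, plated on prespotted compound at 10 μM final, parasite-free screening media added to match infected plates; puromycin 10 μM positive, DMSO 0.5% negative; run in parallel with 48 h PbLuc assay at 37 °C, 5% CO2; viability by CellTiter-Glo luminescence, normalized to controls.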
`Cc1ccccc1C(C)(C)CNC(=O)CCSc1nnnn1C`: the cytotoxicity at 10 µM was found to be 6.51%. For the compound `CN(Cc1ccco1)C(=O)CN1CCOC(Cn2cccn2)C1` (configuration not stated), the cytotoxicity at 10 µM was -9.91%. Consider `CCCc1cc(CNC2CCN(c3cc(C(C)C)nc(C)n3)CC2)on1`, for which the cytotoxicity at 10 µM was -13.6%.

On to `CCN(Cc1nonc1C)C(=O)Cn1nc(C(F)(F)F)cc1C1CC1`, for which the cytotoxicity at 10 µM was found to be 1.45%. The value for `CN(Cc1cc2n(n1)CCNC2)Cc1cc(-c2ccccn2)no1` was 1.91%; that for `CN1CCC(Cc2cncc(-c3ccccc3C(=O)O)n2)C1` (configuration not stated) was -7.19%; that for `CCc1nnc(CN2CCc3ccc(S(N)(=O)=O)cc32)o1` was 1.41%. The value for `Cc1ccccc1OC1CCN(CC(=O)Nc2c(C)nn(C)c2C)CC1` was 0.919%; that for `COc1c(CNCCc2c[nH]c3ccccc23)c(C)nn1C` was 15%; that for `Cc1ccc(CN2C(=O)CCC23CCC(NC2CCOC2)CC3)cc1` (configuration not stated) was -3.04%. Regarding `CC(C)C(=O)N1CCCC2(C1)CN(c1nncs1)CCO2` (configuration not stated), the cytotoxicity at 10 µM is -104%. For the compound `O=C(CNC(=O)c1cnc2ccccc2c1O)NCCn1ccnc1`, the cytotoxicity at 10 µM is -3.02%. As for `CCCc1nnc2sc(C3CCN(C4CCN(C)CC4)CC3)nn12`, the figure is -10.6%; as for `CCCc1c(C(=O)N2CCN(c3ncccn3)CC2)cnn1C`, 3.38%.

Consider `CC(C)N1CCOC(CC(=O)N2CCCN(c3ccc(F)cc3)CC2)C1` (configuration not stated), for which the cytotoxicity at 10 µM was -4.66%. Consider `CO[C@H]1CCN(S(=O)(=O)c2cccs2)[C@H]1Cc1cccnc1`, for which the cytotoxicity at 10 µM is -75.5%.

For the compound `Cc1ccccc1-c1noc(CNc2ccc(F)cc2OCCO)n1`, the cytotoxicity at 10 µM is -41.7%. Take `COCc1nnc(-c2cccc(C(=O)N(C(C)C)C3CCC3)c2)o1`: the cytotoxicity at 10 µM is 1.51%.

As to `COC(=O)NCc1cc2n(n1)CCCN(C(C)=O)C2`, the cytotoxicity at 10 µM is -2.26%.

As to `COc1ccc2[nH]cc(C(=O)CNc3nccs3)c2c1`, the cytotoxicity at 10 µM came out at 4.32%.

As for `Cc1nc(CNc2nc(-c3ccco3)nc3c2CCNCC3)n[nH]1`, the cytotoxicity at 10 µM was -9.08%. As for `CC(C)Cn1cncc1CNC(=O)c1cccc(-n2cnnc2)c1`, the figure is -5.54%; as for `CNC(=O)Cn1cc(Nc2cccc(F)c2C#N)cn1`, 6.64%; as for `Cn1ccnc1CN1CCC2(CC1)CN(Cc1ccccc1)C(=O)CO2`, -3.99%. On to `O=C(NCCc1c[nH]cn1)c1ccc2c(c1)C(=O)N(C1CCCC1)C2=O`, for which the cytotoxicity at 10 µM was -6.09%. As for `CCc1nccn1C1CCCN(C(=O)Cc2n[nH]c3ccccc23)C1` (configuration not stated), the figure is -0.337%. The value for `CCCN1Cc2cc(Br)ccc2OCC1=O` was 3.72%; that for `Cc1ccc(C(=O)N2CCCCC2CN(C)C)cc1` (configuration not stated) was -9.98%; that for `COCc1cccc(NC(=O)N(C)Cc2ncc(C)c(OC)c2C)c1` was -1.01%. Turning to `Cc1cnn(CC2CN(c3ncnc4c3CCC4)CCO2)c1` (configuration not stated), the cytotoxicity at 10 µM came out at 56.5%. Regarding `CN(Cc1cccnc1)C1CC2(CCN(C(=O)c3cnccn3)CC2)C1`, the cytotoxicity at 10 µM is -0.733%. In the case of `CN1C[C@@H](C(=O)NCC(F)(F)F)[C@@]2(CCc3ccccc3C(=O)N2)C1`, the cytotoxicity at 10 µM was found to be 6.22%. As for `Cc1c(COc2ccccc2)cccc1NC(=O)N1CC[C@H](O)C1`, the figure is 13.7%.

For `Cc1[nH]ccc1C(=O)N1CCCN1C(=O)OC(C)(C)C`, the cytotoxicity at 10 µM is -6.49%. Regarding `Cc1ccc(N2CCC3(CCN(C(=O)c4ccsc4)CC3)CC2)nn1`, the cytotoxicity at 10 µM is 2.19%. In the case of `CC(CNC(=O)N1CCSCC1)Cc1cccs1` (configuration not stated), the cytotoxicity at 10 µM was -8.63%. As for `O=C1CCC(c2ccccc2)(c2ccccc2)CN1CCO`, the figure is 2.94%; as for `NC(=O)C(NCc1ccc(Cl)s1)c1ccccc1` (configuration not stated), 2.8%. Turning to `COc1ccccc1OC1CCN(C(=O)c2cnc(C)cc2C)CC1`, the cytotoxicity at 10 µM amounted to 4.36%. For the compound `CCc1cc(=O)n(CC(=O)N2CCC(C)CC2)c(-c2ccccc2)n1`, the cytotoxicity at 10 µM came to 10.8%. The value for `OCC(CO)Nc1ccc2c(Cl)ccc(Cl)c2n1` was -3.04%; that for `COc1cc2c(cc1CNC(=O)Cc1cc(C)on1)OC(C)C2` (configuration not stated) was 5.38%; that for `O=C(COc1ccccc1)N1C[C@@H](O)[C@H](N2CCCC2)C1` was -6.54%. As for `CC1(C)Oc2ccc(S(=O)(=O)NCCCn3ccnc3)cc2NC1=O`, the figure is 14.5%; as for `Fc1cnc(N2CCCn3c(CN4CCOCC4)nnc3C2)nc1`, -138%. As to `CCn1c(C)nnc1CN(C)C1CCN(CCCOC)C1` (configuration not stated), the cytotoxicity at 10 µM worked out at 4.19%. For the compound `O=C1NCCCC12CCN(Cc1ccc(SC3CCCCC3)o1)C2` (configuration not stated), the cytotoxicity at 10 µM was -3.33%.

As to `COCC(=O)N1CC2=CC(C)(C)COc3ccc(OC)c(c32)C1`, the cytotoxicity at 10 µM was -2.59%. In the case of `c1ccc2oc(CN3CCCC3c3noc(C4CC4)n3)nc2c1` (configuration not stated), the cytotoxicity at 10 µM is -4.04%. As for `COc1cccc(C2CCCN2C(=O)CC2=CSC3=NCCCN23)c1` (configuration not stated), the figure is -0.277%; as for `NC(=O)C1CCN(C(=O)NCc2ccccc2-n2cccn2)CC1`, -11.1%; as for `CCc1ccccc1NC(=O)N1CCn2cnc(COC)c2C1`, -11.8%. As for `COC(=O)CCNC(=O)c1ccc(NC(=O)N(C)CC(C)(C)C)cc1`, the figure is 8.01%; as for `Cc1nc2c(c(N[C@H](C(N)=O)C(C)C)n1)Cc1ccccc1OC2`, 4.71%. Turning to `CCn1nc2c(cc1=O)CN(c1ncnc3ccsc13)CC2`, the cytotoxicity at 10 µM amounted to 49.6%. The value for `Cc1cc(C)n(CC2CCCN2C(=O)CCCc2ccccn2)n1` (configuration not stated) was -0.395%.

As for `CC(C)C1=NOC(c2nc(-c3cccc(Cl)c3)no2)C1` (configuration not stated), the cytotoxicity at 10 µM was -7.42%. As for `O=C(c1cc(Cl)c[nH]c1=O)N1C[C@H]2CC[C@@H](C1)N(Cc1ccccc1)C2`, the figure is -113%; as for `CS(=O)(=O)N1CCC(NC(=O)COc2ccc(Cl)c(Cl)c2)CC1`, -6.46%. The value for `CCCc1nc(CN2CCOC(CNc3cccnn3)C2)cs1` (configuration not stated) was -6.71%; that for `Cc1cc(C)n(CC2CCCCN2CC(=O)Nc2c(C)n[nH]c2C)n1` (configuration not stated) was -1.92%. As for `CC(C)Cn1ncc2cc(C(=O)N(C)CCc3ccccc3)cnc21`, the figure is -3.42%; as for `O=C(NC1CCN(c2ncccn2)CC1)c1cc2c([nH]c1=O)CCC2`, 1.28%; as for `CN(Cc1ccccn1)CC1CCCN1c1cccnn1` (configuration not stated), 2.43%.

For the compound `Cc1cnc(C(=O)N2CCC(COCc3ccccc3)C2)cn1` (configuration not stated), the cytotoxicity at 10 µM stood at 7.54%.

With `O=C(C1CCC1)N1CC[C@]2(O)CCN(Cc3ncccn3)C[C@@H]2C1`, the cytotoxicity at 10 µM was 3.97%. As for `CC(=O)N[C@H]1CCN(C(=O)c2cc(Cn3cnc4ccccc43)[nH]n2)C1`, the cytotoxicity at 10 µM is -1.91%. With `CCn1ccc(-c2cc(C(=O)O)n3nc(C)c(Cl)c3n2)n1`, the cytotoxicity at 10 µM was -3.48%.

As to `CN(C)CC1CN(c2ncnc3ccsc23)CCO1` (configuration not stated), the cytotoxicity at 10 µM is 12%.

Take `CN(C)c1cc(C(=O)NCc2cccnc2-n2cncn2)ccn1`: the cytotoxicity at 10 µM worked out at 8.15%. As for `COCC(C)(CCO)NC(=O)Nc1cccc(F)c1C` (configuration not stated), the figure is 7.94%. As for `CCc1nnc(CNC(=O)CCC2CCCN(C)C2)s1` (configuration not stated), the figure is -148%; as for `CCOC(=O)CC(C)Nc1nc(C(C)(C)C)nc2c1cnn2C` (configuration not stated), 6.51%; as for `O=C(c1ccnnc1)N1CCC2(CC1)CC(N1CCOCC1)C2`, 6.97%.

With `CC(C(=O)O)N1CC2(CCC1=O)CCN(CCc1ccccc1)CC2` (configuration not stated), the cytotoxicity at 10 µM was -0.503%. For the compound `COc1ccccc1C(=O)Nc1c(C)cnn1CC1CC1`, the cytotoxicity at 10 µM is -3.47%. Take `CS(=O)(=O)N1CCOCC2(CCN(C(=O)c3ccncc3)CC2)C1`: the cytotoxicity at 10 µM was found to be 2.78%.

As to `Cc1noc(C)c1CN1CC[C@H]2OCC[C@@H](C(=O)NCC3CC3)[C@@H]2C1`, the cytotoxicity at 10 µM is -8.55%. Consider `CC(C)(C)c1oc(C(N)=O)cc1CN1CCCCC1CN1CCOCC1` (configuration not stated), for which the cytotoxicity at 10 µM was -11.2%.

As for `O=C(CSC1CCCC1)N1CCN(c2ccc(-n3cncn3)nn2)CC1`, the cytotoxicity at 10 µM came to 6.93%. As for `CN(Cc1nnc(C2CC2)n1C)C1CCN(Cc2ccc(F)cc2)C1` (configuration not stated), the figure is -7.17%; as for `CS(=O)(=O)CCC(=O)Nc1nccn1Cc1ccccc1Cl`, -5.98%; as for `CC(NC(=O)COc1ccc(F)cc1)c1nnc2n1CCCCC2` (configuration not stated), -8.99%. Turning to `CCCNc1ncc(CN2CCC3(CC2)CNC(=O)C3)cn1`, the cytotoxicity at 10 µM is -7.07%. As for `Cn1cc(CCCNC(=O)NC2CCN(c3ccccc3)C2=O)cn1` (configuration not stated), the figure is 6.75%; as for `CC(C)Nc1cccc(CNC(=O)N2CCC(N3CC=CC3)C2)c1` (configuration not stated), 2.01%.

Turning to `COc1c(C2CCCN2C(=O)c2nccnc2N)c(C)nn1C` (configuration not stated), the cytotoxicity at 10 µM is -5.55%. Regarding `CN(C)c1cc(CNC(=O)c2ccccc2S(C)(=O)=O)ccn1`, the cytotoxicity at 10 µM is -10.7%. In the case of `c1cnn(CC2CN(c3ncnc4ccsc34)CCO2)c1` (configuration not stated), the cytotoxicity at 10 µM worked out at 38.7%. As for `O=C(N1CCCO1)[C@@]12CCO[C@@H]1CCN(Cc1ccsc1)C2`, the figure is 1.73%; as for `Cc1cc(C(=O)NC2CCCOc3cc(Cl)ccc32)n(C)n1` (configuration not stated), 1.97%. As for `Cc1ccnc(OC[C@]23COC[C@H]2CN(C(=O)c2ncccn2)C3)n1`, the figure is -3.18%; as for `Cn1cc(CN2CCCC3(CCN(Cc4ccncc4)C3=O)C2)cn1` (configuration not stated), 8.68%.

As to `COc1ccc(C(=O)C2CCCN(Cc3ccc(C)o3)C2)c(OC)c1` (configuration not stated), the cytotoxicity at 10 µM was 1.17%. Take `CCCN(CC1COc2ccccc2O1)C(=O)c1ncoc1CC` (configuration not stated): the cytotoxicity at 10 µM is -42.2%.

In the case of `Cc1noc(C)c1CN1CCCC(c2noc(C3CC3)n2)C1` (configuration not stated), the cytotoxicity at 10 µM was -12.8%. As for `O=C(Cc1ccc2c(c1)OCCO2)NC1CC1`, the cytotoxicity at 10 µM is -11.2%.

Source of the values: ChEMBL document CHEMBL4513216, “Probing the Open Global Health Chemical Diversity Library for Multistage-Active Starting Points for Next-Generation Antimalarials” (ACS Infect Dis, 2020).
